Measles CPE – protection of cells from measles virus | Measles virus-infected cells, CPE protection, absorbance | protection (pct of control), % at 4 µM | actives 1.5% (n = 140,000) | AID 841; in the data active = protection mostly above about 24%, no sharp cut-off; inactive = mostly below about 26%
NPY1 pot ag – potentiators or agonists of human neuropeptide Y receptor Y1. AID 1304. NPY-Y1 expressing cells, potentiator/agonist activation. actives 0.37% (n = 220,000). activation, % at 3.6 µM; in the data active = activation above about 33%, passing the limit was not always enough;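 note: cells stimulated with NPY at EC10 then isoproterenol at EC100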
Target sequence (P25929 whole entry, looked up): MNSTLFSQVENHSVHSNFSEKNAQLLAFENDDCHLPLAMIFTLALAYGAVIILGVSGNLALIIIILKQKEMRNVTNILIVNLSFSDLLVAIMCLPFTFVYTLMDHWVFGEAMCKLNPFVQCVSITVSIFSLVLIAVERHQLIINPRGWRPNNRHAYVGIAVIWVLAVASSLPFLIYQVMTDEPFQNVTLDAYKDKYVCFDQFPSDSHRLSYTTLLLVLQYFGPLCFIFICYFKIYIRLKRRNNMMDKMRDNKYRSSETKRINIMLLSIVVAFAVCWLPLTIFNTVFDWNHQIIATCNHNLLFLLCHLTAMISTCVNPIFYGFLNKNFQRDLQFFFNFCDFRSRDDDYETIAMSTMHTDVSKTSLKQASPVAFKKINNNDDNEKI
NPY-Y2 antag – blocks the human neuropeptide Y Y2 receptor. P49146. NPY-Y2 expressing cells, antagonist mode. inhibition, % at 2.7 µM. actives 0.99% (n = 140,000). AID 793; in the data active = inhibition above about 17%
NPY-Y2 PAM-ag – potentiators or agonists of human neuropeptide Y receptor Y2; P49146; cells expressing NPY-Y2, potentiator/agonist read-out; activation, % at 3.6 µM; actives 0.45% (n = 220,000); in the data active = activation above about 27%;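 note: cells stimulated with NPY near EC25 plus isoproterenol at EC100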
NPY-Y1 antag – blocks the human neuropeptide Y Y1 receptor | P25929 | HEK293-CNG Y1 cells, membrane potential fluorescence; NPY at EC95, then isoproterenol | inhibition, % at 3.6 µM | actives 1% (n = 200,000);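 active = inhibition above the campaign mean inhibition of all tested compounds plus 3 SD, cut at about 20% in these data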
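Assay system: HEK293 cells with Y1 receptor plus CNG channel | Probe or stimulus: NPY (25 nM), isoproterenol (1 µM), Ro 20-1724 (25 µM) | Timing: Compound incubation 1 h at room temperature, readout 45 min post-stimulation | Measured by: Membrane-potential fluorescent dye readout | Benchmarks: High control isoproterenol alone, low control NPY with isoproterenol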
MDM2 E3 inh – Mdm2 E3 ligase (human) inhibition | Q00987 | cell-based MDM2 ubiquitination luciferase reporter, 2 h; 0 = plate control, 100 = twice control, blank-subtracted | signal enhancement, % at 5 µM | actives 0.11% (n = 210,000);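 active = signal enhancement of 30% or more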;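 note: luminescence tracks abundance of the self-degrading MDM2-luciferase fusion protein; higher signal means inhibition of MDM2 E3 ligase activity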
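Buffer or medium: Cells held in DMEM | Assay system: Stable mammalian line carrying autodegrading MDM2–luciferase fusion reporter | Quantity: 2000 cells/well | Times: 4 h settle plus 2 h compound, 37 °C | Doses: One concentration, 5 µM, with 0.2% DMSO | Technique: Luminescence with SteadyLite reagent, 15 min at room temperature | Benchmarks: Plate controls and plate blanks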
Of the large screens only hits and unclear results are named; the others gave an inactive call. Only some compounds are listed: those with a hit (about 2.8% of all), similar ones and a draw of the others.

COc1ccc(-n2c(SCc3ccc([N+](=O)[O-])cc3)nnc2-c2ccccc2)cc1	NPY-Y2 antag 111.7, NPY-Y1 antag 99.2
COC(=O)c1c(-c2ccccc2)csc1NC(=O)c1c(-c2ccccc2)noc1C	Measles CPE 38
COc1ccc(C2c3c(ncn(Cc4ccco4)c3=N)Oc3ccc4ccccc4c32)cc1 (stereo unspecified)	none
Cc1nc2nc3c(c(=O)n2[nH]1)CCCC3	Measles CPE 29
C#CCn1c(=NC(=O)CN2C(=O)CCC2=O)sc2cccc(OC)c21	none (no result: Measles CPE, NPY-Y2 antag, NPY-Y1 antag)
S=C(Nc1ccc(Br)cc1)NC1CCCCC1	none (no result: MDM2 E3 inh)
COc1ccc(C(O)Cn2cc([N+](=O)[O-])nc2C)cc1 (stereo unspecified)	none (no result: Measles CPE, NPY-Y2 antag, NPY-Y1 antag)
O=CN/C=C/c1cc(O)ccc1O	none (no result: Measles CPE, NPY-Y2 antag, NPY-Y1 antag)
Oc1ccc(-c2csc(NCc3ccco3)n2)cc1	none
CCOC(=O)C(=O)c1csc(NC(=O)CCSc2ccc(C)cc2)n1	none (no result: Measles CPE, NPY-Y2 antag)
COc1ccc(C2(C(=O)NCc3ccco3)CCCC2)cc1OC	Measles CPE 53
COc1cc(/C(C)=N/NC(=S)NC(C)C)cc(OC)c1OC	none
CC(=O)SC(C)CC(=O)Nc1ccccc1 (stereo unspecified)	NPY1 pot ag 42, NPY-Y2 PAM-ag 34
CCSc1nc(C2CC2)cc(-c2ccco2)c1C#N	none
CC(=O)Nc1ccc(OCC(O)CNC2CCCC2)cc1 (stereo unspecified)	none
CCc1cccc(C)c1NC(=O)c1ccoc1C	Measles CPE 43.8
COc1ccc(CCNC(=O)c2cc(CC(C)C)on2)cc1OC	Measles CPE 40.5
NNC(=O)c1ccc(OCC2CC(c3ccc(Cl)cc3)=NO2)cc1 (stereo unspecified)	none (no result: Measles CPE, NPY-Y2 antag, NPY-Y1 antag)
N/C(=N\c1nc2c(c(=O)[nH]1)CCCC2)Nc1ccccc1	none
CCCSc1nnc2nc3c(nn12)c1ccccc1n3C	none
CCCCCCCCCCCCCCCC(=O)OC[C@H](COP(=O)([O-])OCC[N+](C)(C)C)OC(=O)CCCCCCCCCCCCCCC	none (no result: MDM2 E3 inh)
N#Cc1nc(-c2ccco2)oc1N1CCC(Cc2ccccc2)CC1	NPY-Y2 antag 20.4, NPY-Y1 antag 20.8
CCOc1ccccc1CN1CCN(Cc2ccc(C)o2)CC1CCO (stereo unspecified)	none (no result: Measles CPE, NPY-Y2 antag)
CCC(=O)Nc1nonc1-c1nc2ccccc2n1Cc1ccccc1	none
O=C(c1cnccn1)N(Cc1cccs1)C1(C(=O)NC2CCCC2)CCCCC1	NPY-Y2 antag 26, NPY-Y1 antag 42
COc1ccccc1N1C(=O)CC(Sc2n[nH]c(-c3cccc(C)c3)n2)C1=O (stereo unspecified)	none
N#Cc1cc2c(nc1SCC(=O)Nc1nccs1)CCCCC2	Measles CPE 34
CCOC(=O)N1CCN(CC(O)COc2ccccc2C(C)(C)C)CC1 (stereo unspecified)	NPY1 pot ag 71.5, NPY-Y2 PAM-ag 72.0
CCOC(=O)COc1ccc(C2CC(C)=NN2c2ccccc2)cc1 (stereo unspecified)	MDM2 E3 inh 32 (no result: Measles CPE, NPY-Y2 antag)
Cc1c([N+](=O)[O-])c(C(=O)N2CCCC2)nn1C	Measles CPE 69
Cc1ccc(NC(=O)Cc2noc3ccccc23)c(C)c1	Measles CPE 20.8
COc1cc(OC)cc(C(=O)NNC(=S)NCc2ccco2)c1	none (no result: Measles CPE, NPY-Y2 antag)
CC(=O)Nc1ccc(S(=O)(=O)N2CCCCC2c2cccnc2)cc1 (stereo unspecified)	Measles CPE 29
Cc1cc2c(cc1C)/C(=C\C(N)=O)NC(C)(C)C2	Measles CPE 44.4
COC(=O)C1=C(C(=O)OC)[C@@H]2N(C)c3ccc(OC)cc3[C@@]23C[C@@H](C(=O)OC)N=C3N1	MDM2 E3 inh 36 (no result: Measles CPE, NPY1 pot ag, NPY-Y2 antag, NPY-Y2 PAM-ag, NPY-Y1 antag)
CCOC(=O)c1cnc2ccc(OC)cc2c1NCc1ccccc1	NPY-Y2 antag 19.3, NPY-Y1 antag 26.6
CCOc1ccccc1N(C(=O)c1snc(C(N)=O)c1N)C(C(=O)NC1CCCC1)c1ccco1 (stereo unspecified)	NPY-Y2 antag 20, NPY-Y1 antag 26
CC(=O)NC(CCS(C)(=O)=O)C(=O)Nc1cccc(C)c1 (stereo unspecified)	none
N#CCCN(Cc1cccnc1)C(=O)c1sc2cc(F)ccc2c1Cl	none
CCOc1ccccc1N(C(=O)Cn1nnnc1-c1ccc(C)o1)C(CC)C(=O)NC(C)(C)C (stereo unspecified)	Measles CPE 39.4
O=C(NC1CCCCC1)C(c1ccccc1F)N(Cc1ccco1)C(=O)Cn1nnc2ccccc21 (stereo unspecified)	NPY-Y2 antag 57, NPY-Y1 antag 72
COc1ccc(-c2nnc(SCc3ccccc3)n2N)cc1	none
COCCCNC(=O)CN(c1ccc(OC)cc1)S(=O)(=O)c1ccc(NC(C)=O)cc1	Measles CPE 53
CCCCn1c(NC(=O)c2ccccc2Cl)c(C#N)c2nc3ccccc3nc21	none
NC(=O)[C@@H]1CCOc2c(I)cc([N+](=O)[O-])cc2C(=O)N[C@@H](CO)C(=O)NCC(=O)N1	none (no result: MDM2 E3 inh)
Cc1cccc(C)c1OCC(O)CN1CCC(CN2C(=O)c3cccc4cccc(c34)C2=O)CC1 (stereo unspecified)	none
Cc1ccc(C(C(=O)NC2CCCCC2)N(Cc2ccco2)C(=O)Cn2cnc3ccccc32)cc1 (stereo unspecified)	NPY-Y2 antag 75, NPY-Y1 antag 34
Cc1c(/C=N/NC(N)=O)c2ccccn2c1C(=O)c1ccncc1	none (no result: Measles CPE, NPY-Y2 antag, NPY-Y1 antag)
Cc1ccc(-n2nnnc2SCC(=O)Nc2ccccc2N2CCCCC2)cc1C	NPY-Y2 antag 28, NPY-Y1 antag 48
Cc1nn(C2CCS(=O)(=O)C2)c(Cl)c1/C=C/C(=O)OCC(=O)c1cc(C)n(-c2ccc(F)cc2)c1C (stereo unspecified)	Measles CPE 46
COc1cc(C)c(C)cc1S(=O)(=O)N1CCCCC1c1cccnc1 (stereo unspecified)	Measles CPE 51
CCNC(=O)c1ccccc1-c1nc(-c2ccccc2Cl)no1	Measles CPE 35
Cn1c2ccccc2c2cc(/C=C(\NC(=O)c3ccccc3)C(=O)O)ccc21	none (no result: Measles CPE, NPY-Y2 antag, NPY-Y1 antag, MDM2 E3 inh)
CCOC(=O)CSc1nc2cc(S(=O)(=O)Nc3ccccc3OC)ccc2o1	NPY1 pot ag 70, NPY-Y2 PAM-ag 45
CCOC(=O)C1CCN(C(=O)CS(=O)Cc2nc(-c3ccc(C)cc3)oc2C)CC1 (stereo unspecified)	Measles CPE 46
CCOC(=O)C(C)(C)N(Cc1ccc(Cl)cc1)S(=O)(=O)c1ccc(Cl)c([N+](=O)[O-])c1	NPY1 pot ag 64.8, NPY-Y2 PAM-ag 66.4
O=C(N/N=C/C=C/c1ccccc1)NC1CCCCC1	none (no result: Measles CPE, NPY-Y2 antag)
CC(c1ccon1)N(C)Cc1cn(C)nc1-c1cccc(Cl)c1 (stereo unspecified)	none (no result: Measles CPE, NPY-Y2 antag)
O=C(CSc1ccccc1C(=O)O)NCc1ccc(Cl)cc1	Measles CPE 40.4

Screening data from PubChem BioAssay.
